Measured values: ChEMBL document CHEMBL2202957, “Redox potentials, laccase oxidation, and antilarval activities of substituted phenols” (2012)
Activity calls are given as the source filed them. No cut-off for these calls is given here.

Experiments:
[1] = system: Trametes versicolor;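 for Km: kinetic parameters for Trametes versicolor laccase, determined from a spectrophotometric readout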;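 for kcat/Km: measured with the laccase enzyme of Trametes versicolor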
[2] = system: Trametes versicolor; remark: listed apart in the source;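 for Km: kinetic parameters for Trametes versicolor laccase, determined from a spectrophotometric readout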;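 for kcat/Km: measured with the laccase enzyme of Trametes versicolor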
[3] = system: Anopheles gambiae; test: Antilarval activity against third-instar larvae of Anopheles gambiae assessed as mortality at 1000 ug/L after 72 hrs; assay type: functional
In short: (§1)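 Third-instar larvae came from a laboratory An. gambiae colony originally from MR4. Groups of 12–15 larvae were held at 25°C in distilled water with larval food. Compound was added from an acetone or water stock to final 50 or 1000 μg/L, with a solvent-only control. Treatments and controls were run four times, and mortality was scored at 72 h.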

[4] = system: Anopheles gambiae; test: Antilarval activity against third-instar larvae of Anopheles gambiae assessed as mortality at 50 ug/L after 72 hrs; assay type: functional
In short: as §1

[5] = system: Trametes versicolor; test: Inhibition of Trametes versicolor laccase
[6] = system: Anopheles gambiae; test: Antilarval activity against third-instar larvae of Anopheles gambiae assessed as effect on cuticle development by microscopic analysis relative to control; assay type: functional
[7] = system: Culex pipiens molestus; test: Antilarval activity against third-instar larvae of Culex molestus assessed as mortality at 100 ug/L after 72 hrs; assay type: functional

Row | Structure (SMILES) | kcat/Km [1] | Km [2] | kcat [2] | Activity [3] | Activity [4] | inhibition [5] | Activity [6] | Activity [7]
1 | Nc1ccccc1O | 197000 M⁻¹ s⁻¹ | 190 µM | 37.5 s⁻¹ |  |  |  |  | 
2 | COC1=CC(=O)C(N[C@@H](C)C(=O)OCc2ccccc2)=C(Cl)C1=O |  |  |  | 6.66% | 5% |  |  | 
3 | COc1cc(C=O)cc(Cl)c1O | 47800 M⁻¹ s⁻¹ | 2200 µM | 105 s⁻¹ |  |  | inactive |  | 
4 | CC(C)(C)c1cc(C(C)(C)/C=N/O)cc(C(C)(C)C)c1O |  |  |  | 93.1% | 5.41% |  |  | 
5 | CC(C)(Br)C(=O)c1cc(C(C)(C)C)c(O)c(C(C)(C)C)c1 |  |  |  | 60% | 0% |  |  | 
6 | CC(C)(C)c1cc(C(C)(C)CO)cc(C(C)(C)C)c1O |  |  |  | 46.7% | 0% |  |  | 
7 | Nc1ccccc1N | 40300 M⁻¹ s⁻¹ | 430 µM | 17.3 s⁻¹ |  |  |  |  | 
8 | CC1(C)CCc2cc(C(C)(C)C)cc(C(C)(C)C)c2O1 |  |  |  | 91.7% | 5.77% |  |  | 
9 | CC(C)(C)c1cc(C(C)(C)C(=O)[O-])cc(C(C)(C)C)c1O.[Na+] |  |  |  | 12.3% | 5.5% |  |  | 
10 | CC(C)(C)c1cc(C(C)(C)CNCc2ccccc2)cc(C(C)(C)C)c1O.O=C(O)C(F)(F)F |  |  |  | 7.7% | 3.71% |  |  | 
11 | O=Cc1cc(O)c(O)c(Cl)c1 | 792000 M⁻¹ s⁻¹ | 40 µM | 31.7 s⁻¹ |  |  | inactive |  | 
12 | COc1c(O)cc(O)c(Br)c1Cl | 1.37e+06 M⁻¹ s⁻¹ | 70 µM | 96 s⁻¹ |  |  | inactive |  | 
13 | CC(C)=CCc1cc(C(C)(C)C)cc(C(C)(C)C)c1O |  |  |  | 98.3% | 98.1% |  | Active | 60%
14 | Nc1ccc(C(=O)O)cc1O | 250000 M⁻¹ s⁻¹ | 170 µM | 42.5 s⁻¹ |  |  | inactive |  | 
15 | Oc1ccc(O)cc1 [HYDROQUINONE] | 594 M⁻¹ s⁻¹ | 20 µM | 119 s⁻¹ | 5.38% | 1.25% |  |  | 
16 | COc1cc(O)c(O)c(Cl)c1Br | 2.24e+06 M⁻¹ s⁻¹ | 40 µM | 89.7 s⁻¹ |  |  | inactive |  | 
17 | Oc1cc(O)c(Br)c(Cl)c1O | 2.89e+06 M⁻¹ s⁻¹ | 50 µM | 145 s⁻¹ | 11.4% | 0% | inactive |  | 
18 | Nc1cc(C(=O)O)ccc1O | 698000 M⁻¹ s⁻¹ | 70 µM | 48.8 s⁻¹ |  |  | inactive |  | 
19 | Cc1ccc(O)c(N)c1 | 1.19e+06 M⁻¹ s⁻¹ | 110 µM | 131 s⁻¹ |  |  | inactive |  | 
20 | COc1cc(O)c(Br)c(Cl)c1O | 262000 M⁻¹ s⁻¹ | 70 µM | 18.3 s⁻¹ |  |  | inactive |  | 
21 | CC(C)(C)c1cc(C(C)(C)c2ccccc2)cc(C(C)(C)C)c1O |  |  |  | 100% | 93.3% |  |  | 
22 | CC(C)(C)c1cc(C(C)(C)C=O)cc(C(C)(C)C)c1O |  |  |  | 65% | 0% |  |  | 
23 | Oc1ccccc1O | 55800 M⁻¹ s⁻¹ | 600 µM | 33.5 s⁻¹ |  |  |  |  | 
24 | Nc1cc(CO)ccc1O | 788000 M⁻¹ s⁻¹ | 80 µM | 63 s⁻¹ |  |  | inactive |  | 
